The subject of series [1] is Plasmodium falciparum. Put plainly: Antiplasmodial activity chloroquine-sensitive Plasmodium falciparum 3D7 infected in human A+ erythrocytes assessed as inhibition of [3H]-hypoxanthine incorporation after 24 hrs by scintillation counting. It counts as functional, organism-based.
The subject of series [2] is Plasmodium falciparum. Nature of the series: Antiplasmodial activity chloroquine-resistant Plasmodium falciparum K1 infected in human A+ erythrocytes assessed as inhibition of [3H]-hypoxanthine incorporation after 24 hrs by scintillation counting. Format: functional, organism-based.
The test system of series [3] is Plasmodium falciparum. Put plainly: Resistant factor, ratio of IC50 for chloroquine-resistant Plasmodium falciparum K1 to IC50 for chloroquine-sensitive Plasmodium falciparum 3D7. Format: functional. A digest of the protocol:
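Resistance factor computed as IC50 against K1 divided by IC50 against 3D7, both from the [3H]hypoxanthine incorporation assay.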

A further series relates to MDCK. Put plainly: Cytotoxicity against MDCK cells assessed as cell viability by colorimetric formazan-based MTS assay. Further details: species or system Canis lupus familiaris. The following applies: dog, mdck. A digest of the protocol:
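Cytotoxicity on MDCK cells; 50% cytotoxic concentration from cell viability measured by colorimetric formazan-based MTS assay.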

A short description of series [4]: Cytotoxicity against MDCK cells assessed as minimum compound concentration required to causes microscopically detectable alteration of normal cell morphology. The following applies: dog. Format: cell-based, Canis lupus familiaris. A digest of the protocol:
(§1)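 Confluent, non-proliferating cell cultures were exposed to the compounds. The endpoint was the minimum concentration producing a microscopically detectable alteration of normal cell morphology.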

Series [5] is described as follows: Selectivity index, ratio of CC50 for MDCK cells to IC50 for chloroquine-resistant Plasmodium falciparum K1. Format: functional. In outline: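 Selectivity index computed as MTS-based CC50 on MDCK cells divided by IC50 against P. falciparum K1.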
The nature of series [6]: Cytotoxicity against african green monkey Vero cells assessed as minimum compound concentration required to causes microscopically detectable alteration of normal cell morphology. It counts as cell-based. The following applies: chlorocebus sabaeus. A digest of the protocol: as §1
Another series deals with Human respirovirus 3. Nature of the series: Antiviral activity against Parainfluenza-3 virus infected in african green monkey Vero cells assessed as inhibition of virus-induced cytopathogenicity after 4 days. It counts as functional, organism-based. The following applies: Human respirovirus 3, Vero, 96 h. In outline:
(§2)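 Confluent HEL, Vero or HeLa monolayers were inoculated with 100 CCID50 of virus in the presence of varying concentrations of compound. Cytopathicity was scored when it reached completion in untreated, virus-infected control cultures.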

Series [7] relates to Mammalian orthoreovirus 1. Put plainly: Antiviral activity against Reovirus-1 infected in african green monkey Vero cells assessed as inhibition of virus-induced cytopathogenicity after 4 days. Format: functional, organism-based. The following applies: Mammalian orthoreovirus 1, Vero, 96 h. A digest of the protocol:
as §2

Another series has as its system Sindbis virus. Nature of the series: Antiviral activity against Sindbis virus infected in african green monkey Vero cells assessed as inhibition of virus-induced cytopathogenicity after 4 days. It counts as functional, organism-based. The following applies: 96 h. A digest of the protocol:
as §2

In series [8] the test system is Coxsackievirus B4. Nature of the series: Antiviral activity against Coxsackie virus B4 infected in african green monkey Vero cells assessed as inhibition of virus-induced cytopathogenicity after 4 days. The following applies: Enterovirus B, 96 h. Format: functional, organism-based. A digest of the protocol: as §2
The next series concerns Punta Toro virus. Nature of the series: Antiviral activity against Punta Toro virus infected in african green monkey Vero cells assessed as inhibition of virus-induced cytopathogenicity after 4 days. The following applies: 96 h. It counts as functional, organism-based. A digest of the protocol:
as §2

The subject of series [9] is Human alphaherpesvirus 1. Put plainly: Antiviral activity against HSV1 KOS infected in HEL cells assessed as inhibition of virus-induced cytopathogenicity after 4 days. Format: functional, organism-based. The following applies: Human alphaherpesvirus 1, KOS, 96 h. A digest of the protocol:
(§3)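 Confluent HEL or HeLa monolayers infected with 100 CCID50 of virus in the presence of varying compound concentrations.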

For a further series, the system named is Human alphaherpesvirus 2. Put plainly: Antiviral activity against HSV2 G infected in HEL cells assessed as inhibition of virus-induced cytopathogenicity after 4 days. It counts as functional, organism-based. The following applies: Human alphaherpesvirus 2, strain G, 96 h. In outline: as §2
For series [10], the system named is Vesicular stomatitis virus. Put plainly: Antiviral activity against Vesicular stomatitis virus infected in HEL cells assessed as inhibition of virus-induced cytopathogenicity after 4 days. It counts as functional, organism-based. The following applies: 96 h. In outline: as §3
Series [11] concerns Human alphaherpesvirus 1. Put plainly: Antiviral activity against thymidine kinase-deficient acyclovir-resistant HSV1 KOS infected in HEL cells assessed as inhibition of virus-induced cytopathogenicity after 4 days. The following applies: Human alphaherpesvirus 1, KOS, 96 h. It counts as functional, organism-based. A digest of the protocol:
as §3

Series [12] can be described thus: Cytotoxicity against human HEL cells assessed as minimum compound concentration required to causes microscopically detectable alteration of normal cell morphology. It counts as cell-based. In outline:
as §1

Series [13] can be described thus: Cytotoxicity against human HeLa cells assessed as minimum compound concentration required to causes microscopically detectable alteration of normal cell morphology. Format: cell-based. A digest of the protocol:
as §1

Series [14] has as its system Vesicular stomatitis virus. Nature of the series: Antiviral activity against Vesicular stomatitis virus infected in HeLa cells assessed as inhibition of virus-induced cytopathogenicity after 4 days. The following applies: 96 h. Format: functional, organism-based. A digest of the protocol: as §3
In series [15] the test system is Coxsackievirus B4. Put plainly: Antiviral activity against Coxsackie virus B4 infected in human HeLa cells assessed as inhibition of virus-induced cytopathogenicity after 4 days. It counts as functional, organism-based. The following applies: Enterovirus B, 96 h. In outline:
as §2

For series [16], the system named is Respiratory syncytial virus. Put plainly: Antiviral activity against Respiratory syncytial virus infected in human HeLa cells assessed as inhibition of virus-induced cytopathogenicity after 4 days. It counts as functional, organism-based. The following applies: 96 h. A digest of the protocol: as §2
The subject of series [17] is Influenza A virus. Nature of the series: Antiviral activity against Influenza A virus H1N1 infected in MDCK cells assessed as reduction visual scoring of virus-induced cytopathogenicity after 4 days. Format: functional, organism-based. The following applies: 96 h. A digest of the protocol: (§4)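 MDCK monolayers infected with 100 CCID50 of influenza A (H1N1 or H3N2) or influenza B, with varying compound concentrations. Cytopathicity read when untreated infected controls reached complete CPE.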

Series [18] concerns Influenza A virus. Nature of the series: Antiviral activity against Influenza A virus H3N2 infected in MDCK cells assessed as reduction visual scoring of virus-induced cytopathogenicity after 4 days. Format: functional, organism-based. The following applies: 96 h. A digest of the protocol:
as §4

Series [19] relates to Influenza B virus. Nature of the series: Antiviral activity against Influenza B virus infected in MDCK cells assessed as reduction visual scoring of virus-induced cytopathogenicity after 4 days. Format: functional, organism-based. The following applies: 96 h. In outline:
as §4

In series [20] the test system is Influenza A virus. Put plainly: Antiviral activity against Influenza A virus H1N1 infected in MDCK cells assessed as inhibition of virus-induced cytopathogenicity after 4 days by colorimetric formazan-based MTS assay. It counts as functional, organism-based. The following applies: 96 h.
The subject of series [21] is Influenza A virus. Nature of the series: Antiviral activity against Influenza A virus H3N2 infected in MDCK cells assessed as inhibition of virus-induced cytopathogenicity after 4 days by colorimetric formazan-based MTS assay. Format: functional, organism-based. The following applies: 96 h.
Series [22] deals with Influenza B virus. Put plainly: Antiviral activity against Influenza B virus infected in MDCK cells assessed as inhibition of virus-induced cytopathogenicity after 4 days by colorimetric formazan-based MTS assay. The following applies: 96 h. Format: functional, organism-based.
Series [23] has as its system Human betaherpesvirus 5. Put plainly: Antiviral activity against Cytomegalovirus AD-169 infected in HEL cells assessed as inhibition of virus plaque formation after 4 days. It counts as functional, organism-based. The following applies: Human betaherpesvirus 5, AD169, HEL, 96 h.
Series [24] concerns Human betaherpesvirus 5. Nature of the series: Antiviral activity against Human cytomegalovirus Davis infected in HEL cells assessed as inhibition of virus plaque formation after 4 days. It counts as functional, organism-based. The following applies: Human betaherpesvirus 5, Davis, 96 h.
For the next series, the system named is HeLa. Nature of the series: Cytotoxicity against human HeLa cells assessed as cell viability by colorimetric formazan-based MTS assay.
Series [25] concerns Human alphaherpesvirus 3. Nature of the series: Antiviral activity against […] expressing thymidine kinase infected in HEL cells assessed as reduction of virus plaque formation after 4 days. The following applies: Human alphaherpesvirus 3, strain Oka vaccine, 96 h. Format: functional, cell-based.
In series [26] the test system is Human alphaherpesvirus 3. Put plainly: Antiviral activity against thymidine kinase-deficient […] infected in HEL cells assessed as reduction of virus plaque formation after 4 days. It counts as functional, organism-based. The following applies: Human alphaherpesvirus 3, 07-1, HEL, 96 h.
Series [27] can be described thus: Cytotoxicity against cat CRFK cells assessed as cell viability by colorimetric formazan-based MTS assay. More on the design: species or system Felis catus. The following applies: crfk.
The subject of series [28] is Feline infectious peritonitis virus. Put plainly: Antiviral activity against FIPV infected in cat CRFK cells assessed as inhibition of virus-induced cytopathic effect after 4 days by colorimetric formazan-based MTS assay. Format: functional, cell-based. The following applies: Alphacoronavirus 1, CRFK, 96 h.
For a further series, the system named is Felid alphaherpesvirus 1. Put plainly: Antiviral activity against Feline herpesvirus infected in cat CRFK cells assessed as inhibition of virus-induced cytopathic effect after 4 days by colorimetric formazan-based MTS assay. Format: functional, organism-based. The following applies: Felid alphaherpesvirus 1, CRFK, 96 h.
The test system of series [29] is Human immunodeficiency virus 1. Put plainly: Antiviral activity against HIV1 infected in human CEM cells assessed as inhibition of virus-induced cytopathic effect after 4 days. Format: functional, organism-based. The following applies: Human immunodeficiency virus 1, CCRF-CEM, 96 h. In outline:
(§5)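 CEM T-lymphocytes (~3 × 10^5 cells/ml) were infected with HIV-1 IIIB or HIV-2 ROD at ~100 CCID50, then immediately plated with a range of compound concentrations. Giant cell formation was scored microscopically after 4 days at 37 °C. Cytostatic activity was tested in parallel in uninfected CEM cells.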

Series [30] concerns Human immunodeficiency virus 2. Nature of the series: Antiviral activity against HIV2 infected in human CEM cells assessed as inhibition of virus-induced cytopathic effect after 4 days. It counts as functional, organism-based. The following applies: Human immunodeficiency virus 2, CCRF-CEM, 96 h. In outline:
as §5

Series [31] is described as follows: Inhibition of beta-hematin formation assessed as Ferriprotoporphyrin IX biomineralisation at 1 mg/ml after 24 hrs. Format: functional. A digest of the protocol:
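Hemin chloride (0.5 mg/ml in DMSO) mixed with 0.5 M sodium acetate buffer pH 4.4 and drug or solvent control, incubated 37 °C for 24 h. Pellet washed with DMSO to remove unreacted hemin, dissolved in 0.1 N NaOH, absorbance read at 405 nm; percent inhibition relative to control. Highest concentration tested 1 mg/ml.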

Series [32] can be described thus: Inhibition of beta-hematin formation assessed as Ferriprotoporphyrin IX biomineralisation after 24 hrs. Format: functional. A digest of the protocol: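 Hemin (0.5 mg/ml in DMSO) was mixed with 0.5 M sodium acetate pH 4.4 and compound, then incubated for 24 h at 37 °C. The pellet was washed with DMSO to remove unreacted hemin and dissolved in 0.1 N NaOH, with A405 read. Percent inhibition was taken versus solvent control, and IC50 by curve fitting.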

The structures appear in SMILES notation.

As for `CCOC(=O)c1c(C)nc(NCCCCNc2ccnc3cc(Cl)ccc23)nc1C`, the IC50 in the series on Plasmodium falciparum [1] amounted to 0.0421 µM; with Plasmodium falciparum [2], 1.66 µM. The “Ratio IC50” value in the series with Plasmodium falciparum [3] is on record as 39.422. For the same molecule, the CC50 in the series with MDCK was found to be 0.8 µM; with HeLa it was 6.07 µM; in series [27], 14.5 µM. In addition, the MCC in series [4] was 4 µM; in [6], 100 µM; in [12], more than 20 µM; in series [13], not below 20 µM. The “Ratio CC50/IC50” value in [5] came to 0.48. Moreover, the EC50 was more than 20 µM in the series on Human respirovirus 3; more than 20 µM in series [7]; more than 20 µM in the series on Sindbis virus; more than 20 µM with Coxsackievirus B4 [8]; more than 20 µM with Punta Toro virus; more than 100 µM with Human alphaherpesvirus 1 [9]. The EC50 in the series on Human alphaherpesvirus 2 is more than 20 µM; in series [10], more than 100 µM; with Human alphaherpesvirus 1 [11], more than 100 µM; in series [14], more than 20 µM; in the series with Coxsackievirus B4 [15], more than 20 µM; in series [16] it was more than 20 µM. The EC50 with Influenza A virus [17], with Influenza A virus [18], in the series on Influenza B virus [19], with Influenza A virus [20], in the series with Influenza A virus [21] and in the series with Influenza B virus [22] was more than 0.8 µM throughout. Further, the EC50 was more than 4 µM with Human betaherpesvirus 5 [23]; 5.23 µM with Human betaherpesvirus 5 [24]; 9.26 µM in the series with Human alphaherpesvirus 3 [25]; more than 20 µM with Human alphaherpesvirus 3 [26]; more than 4 µM in [28]; more than 4 µM in the series on Felid alphaherpesvirus 1. For the same molecule, the EC50 in series [29] and in series [30] was more than 2 µM throughout. For the same molecule, the inhibition in [31] worked out at 100%.

For the molecule `CCN(CC)CCCC(C)Nc1ccnc2cc(Cl)ccc12` (centres undefined) [CHLOROQUINE], the IC50 in series [32] came to 18 µM.

The values above are taken from ChEMBL document CHEMBL2021854, “2-Aminopyrimidine based 4-aminoquinoline anti-plasmodial agents. Synthesis, biological activity, structure-activity relationship and mode of action studies” (Eur J Med Chem, 2012).
